ChEMBL document CHEMBL1140324, “Rational design of non-nucleoside, potent, and orally bioavailable adenosine deaminase inhibitors: predicting enzyme conformational change and metabolism” (J Med Chem, 2005)
pIC50: −log10 of the molar value. “And” between values parts separate entries of the source, which are not always exact repeats. Equal entries are not always repeated.

Columns and labels:
Mus musculus [1] = experiment: Antitumor activity (10 mg/kg, p.o., b.i.d.) on lymphoma U-937 tumor growth inoculated in mice; format: functional
Outline: (§1)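 SCID mice bearing U-937 lymphoma. Inhibitor given orally as HCl salt, either once (u.i.d.) or twice (b.i.d.) daily, in combination with the antitumor nucleoside AraA. Read-out was median survival time in days, compared with an untreated control group and an AraA-alone arm (10 mg/kg).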

[2] = Maximum plasma concentration after peroral administration of 10 mg/kg in rat; format: ADME, organism-based; set-up: dose 10 mg/kg, route oral; details: po
Outline: (§2)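 Rats dosed orally at 10 mg/kg (n = 2–3). Cmax and t1/2 are taken from plasma. AUC covers 0–24 h. Bioavailability is the oral exposure parameter for the same dosing.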

[3] = In vitro clearance in rat liver microsomes; format: ADME, Microsome; details: read-out: Clearance
Rattus norvegicus [4] = species: Rattus norvegicus; experiment: Peroral dose showing antiinflammatory effect in adjuvant arthritis model in rats; format: functional; details: po
Outline: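 Rat adjuvant arthritis model with oral dosing. Anti-inflammatory potency is reported as ED30 in mg/kg po.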

[5] = In vitro clearance in dog liver microsomes; format: ADME, Canis lupus familiaris, Microsome
Rattus norvegicus [6] = experiment: (§3) Oral bioavailability in rat (dose 10 mg/kg); format: functional, organism-based; outline: as §2
[7] = In vitro clearance in human liver microsomes; format: ADME, Microsome; details: read-out: Clearance
[8] = Oral bioavailability in dog (dose 10 mg/kg); format: ADME, organism-based, Canis lupus familiaris; details: in vivo
Outline: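 Dogs dosed orally at 10 mg/kg (n = 2–3). Oral bioavailability was determined.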

[9] = Area under blood-concentration time curve after 10 mg/kg peroral dose in rat; format: ADME, organism-based; set-up: dose 10 mg/kg, route oral; details: in vivo, po; outline: as §2
[10] = Plasma half life (10 mg/kg, p.o.) in rat; format: ADME, organism-based; details: po; outline: as §2
Adenosine deaminase = biological target: T1, Adenosine deaminase (Homo sapiens, UniProt P00813); experiment: Inhibitory concentration against adenosine deaminase
T1 sequence (P00813 whole entry): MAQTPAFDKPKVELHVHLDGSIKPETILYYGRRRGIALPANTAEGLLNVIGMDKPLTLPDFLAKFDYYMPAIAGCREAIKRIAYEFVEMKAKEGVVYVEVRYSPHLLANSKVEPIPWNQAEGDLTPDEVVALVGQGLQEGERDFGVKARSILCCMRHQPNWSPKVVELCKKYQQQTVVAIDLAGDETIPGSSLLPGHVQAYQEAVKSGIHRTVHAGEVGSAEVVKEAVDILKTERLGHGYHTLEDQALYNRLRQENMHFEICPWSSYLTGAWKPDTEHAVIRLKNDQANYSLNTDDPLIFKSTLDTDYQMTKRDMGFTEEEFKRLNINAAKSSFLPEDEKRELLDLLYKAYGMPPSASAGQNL

Mus musculus [11] = experiment: Antitumor activity (10 mg/kg, p.o., b.i.d.) expressed as median survival time is its ability to inhibit lymphoma U-937 tumor growth inoculated in mice; format: functional; outline: as §1
Mus musculus [12] = experiment: Antitumor activity (32 mg/kg, p.o., b.i.d.) expressed as median survival time is its ability to inhibit lymphoma U-937 tumor growth inoculated in mice; format: functional; outline: as §1
Mus musculus [13] = experiment: Antitumor activity (2.5, i.p.) on lymphoma U-937 tumor growth inoculated in mice; format: functional
Outline: (§4)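 SCID mouse U-937 lymphoma model. Pentostatin given intraperitoneally once daily. Efficacy read as median survival time in days, relative to a control group.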

Mus musculus [14] = experiment: Antitumor activity (0.25 mg/kg, i.p.) on lymphoma U-937 tumor growth inoculated in mice; format: functional; outline: as §4
Mus musculus [15] = experiment: Antitumor activity (32 mg/kg, p.o., u.i.d.) expressed as median survival time is its ability to inhibit lymphoma U-937 tumor growth inoculated in mice; format: functional; outline: as §1
[16] = as §3; format: ADME, organism-based; details: in vivo; outline: as §2
Mus musculus [17] = experiment: Antitumor activity (10 mg/kg, p.o., u.i.d.) expressed as median survival time is its ability to inhibit lymphoma U-937 tumor growth inoculated in mice; format: functional; outline: as §1

CLint scaled [3] | half-life [10] | Structure (SMILES) | Cmax [2] | ED30 (Rattus norvegicus [4]) | Clearance [5] | AUC [9] | pIC50 (Adenosine deaminase) | also measured
– | – | Nc1ncnc2c1ncn2[C@@H]1O[C@H](CO)[C@@H](O)[C@@H]1O [VIDARABINE] | – | – | – | – | – | MST (Mus musculus [1]): 34 days
131 mL/min/kg | 3.45 h | C[C@H](O)[C@@H](CCc1cccc2nc(-c3ccc(Cl)cc3)oc12)n1cnc(C(N)=O)c1 | 5580 ng/mL | 0.6 mg/kg | 6 mL/min/kg | 29600 ng·h/mL | – | bioavailability (Rattus norvegicus [6]): 52%; CLint scaled [7]: 34 mL/min/kg; bioavailability [8]: 50%
– | – | C[C@H](O)[C@@H](CCc1cccc2ccccc12)n1cnc(C(N)=O)c1 | 1250 ng/mL | – | 30 mL/min/kg | 1370 ng·h/mL | 7.80 | –
– | – | NC(N)=Nc1nc(-c2ccc(CNc3nc4ccccc4[nH]3)s2)cs1 | – | – | – | – | 6.15 | –
– | – | C[C@H](O)[C@@H](CCc1cccc(Cl)c1Cl)n1cnc(C(N)=O)c1 | 1630 ng/mL | 1.6 mg/kg | 21 mL/min/kg | 2110 ng·h/mL | 7.82 | MST (Mus musculus [11]): 34 days; MST (Mus musculus [12]): 42.5 days and 38 days
– | – | OC[C@H]1O[C@@H](n2cnc3c2N=CNC[C@H]3O)C[C@@H]1O [PENTOSTATIN] | – | – | – | – | – | MST (Mus musculus [13]): 42.5 days; MST (Mus musculus [14]): 34 days
643 mL/min/kg | 1.09 h | Cn1cc(CC[C@H](CO)n2cnc(C(N)=O)c2)c2cc(OCCCc3ccc(Cl)cc3)ccc21 | 210 ng/mL | – | – | 260 ng·h/mL | 8.17 | –
– | – | NC(=O)c1cn(C(CO)CCc2cccc3ccccc23)cn1 (configuration not stated) | – | – | – | – | 6.24 | –

Structure (SMILES) | CLint scaled [3] | half-life [10] | Cmax [2] | ED30 (Rattus norvegicus [4]) | Clearance [5] | AUC [9] | pIC50 (Adenosine deaminase) | also measured
C[C@H](O)[C@@H](CCc1cccc2oc(-c3ccc(Cl)cc3)nc12)n1cnc(C(N)=O)c1 | 50 mL/min/kg | 1.87 h | 14700 ng/mL | 0.3 mg/kg | 6.2 mL/min/kg | 56200 ng·h/mL | 8.06 | MST (Mus musculus [15]): 45.5 days; bioavailability [16]: 86%; CLint scaled [7]: 12 mL/min/kg; MST (Mus musculus [17]): 43 days; bioavailability [8]: 81%
